Measurements taken from ChEMBL document CHEMBL1268845, “A convenient synthesis and molecular modeling study of novel purine and pyrimidine derivatives as CDK2/cyclin A3 inhibitors” (Bioorg Med Chem, 2010).

Tests used:
[1] = Cytotoxicity against mouse EAC cells after 48 hrs; assay type: functional; conditions: Ehrlich
How it was run: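 EAC cells were harvested by needle aspiration of ascitic fluid from pre-inoculated female Swiss albino mice and maintained by weekly intraperitoneal transplantation. They were suspended in saline at 2.5 × 10^6 per mL and exposed for 48 h to serial dilutions from 10^-9 to 10^-4 M in DMSO/saline. The read-out was GI50.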

[2] = test system: CDK2/cyclin A3 (Marthasterias glacialis); assay: Inhibition of starfish CDK2/cyclin A3 by ELISA

Compound | GI50 [1] [µM] | IC50 [2] [µM]
COc1ccc(/C=N/C(C#N)=C(/C#N)NC(=O)NS(=O)(=O)c2ccc(C)cc2)cc1 | 10 | 39
CC(=O)CC1(C)N=C(C(N)=O)c2[nH]c(=O)n(S(=O)(=O)c3ccc(C)cc3)c2N1 (stereo unspecified) | 16 | 13
COc1cc(/C=N/C(C#N)=C(/C#N)NC(=O)NS(=O)(=O)c2ccc(C)cc2)cc(OC)c1 | 25 | 42
COc1ccc(/C=N/c2c(C#N)nc(=O)[nH]c2NS(=O)(=O)c2ccc(C)cc2)cc1 | 17 | 39
COc1cc(OC)c(/C=N/C(C#N)=C(/C#N)NC(=O)NS(=O)(=O)c2ccc(C)cc2)c(OC)c1 | 26 | 38
Cc1ccc(S(=O)(=O)NC(=O)N/C(C#N)=C(\N)C#N)cc1 | 12 | 32
COc1cc(/C=N/c2c(C#N)nc(=O)[nH]c2NS(=O)(=O)c2ccc(C)cc2)cc(OC)c1 | 19 | 35
COc1cccc(/C=N/C(C#N)=C(/C#N)NC(=O)NS(=O)(=O)c2ccc(C)cc2)c1OC | 27 | 43
Cc1ccc(S(=O)(=O)n2c3c([nH]c2=O)C(C(N)=O)=NC(C)(C)N3)cc1 | 15 | 14
Nc1nc(OC[C@H]2CCC(=O)N2)c2nc[nH]c2n1 | 18 | 35
COc1cc(OC)c(/C=N/c2c(C#N)nc(=O)[nH]c2NS(=O)(=O)c2ccc(C)cc2)c(OC)c1 | 16 | 38
Cc1ccc(S(=O)(=O)NC(=N)c2[nH]c(=O)[nH]c2C#N)cc1 | 28 | 45
COc1cccc(/C=N/c2c(C#N)nc(=O)[nH]c2NS(=O)(=O)c2ccc(C)cc2)c1OC | 21 | 36
